The array DNA melting data of Ke et al. (doi:10.1101/2024.01.08.574731)

Tests used:
[1] = folding enthalpy; higher = less favourable; fluorescence melt of hairpins on a sequencing array, two-state fit; conditions: sodium 0.088 M
Outline: (§1)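 Two-state fits, bootstrapped, provided melting temperature and folding enthalpy from Cy3 fluorescence normalised to pre-quench Cy3 and to control constructs. Library hairpins with annealed Cy3 and quencher oligos were imaged on a sequenced MiSeq flow cell in 50 mM Na-HEPES pH 8.0, 25 mM NaCl, at 2.5 °C intervals up to 60 °C. Four replicates were combined with inverse-variance weighting. A 9.35 °C upward shift was applied to fitted temperatures to match UV melts.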

[2] = melting temperature; fluorescence melt of hairpins on a sequencing array, two-state fit, raised by 9.35 °C to match UV melts; conditions: sodium 0.088 M
Outline: as §1

| Sequence | folding enthalpy [1] [kcal/mol] | Tm [2] [°C] |
| --- | --- | --- |
| GAGGCGCCGAAAGGCCTC (((..(((....)))))) | -13.3 | 44.3 |
| GTCGCCGAAAGGCGCGAC ((((((....)))..))) | -11.3 | 58.4 |
| CGTTCGGAAACGACACG ((((((....))).))) | -26.9 | 39.3 |
| GAGTCCGGAAACGGATTC ((.((((....)))).)) | -24.7 | 49.9 |
| CGGACACGGAAACGTCCG (((..(((....)))))) | -26 | 47.6 |
| GAGTACGAAAGTATCCTC ((((((....)))..))) | -17.6 | 25.4 |
| GATCGTCGGGACGATC ((((((....)))))) | -41.3 | 61.7 |
| ACAGAGAAATCTGT (((((....))))) | -13.6 | 32.7 |
| GATACCGGAAACGATATC ((((.((....)).)))) | -25.8 | 34.8 |
| GGGCTACGAAAGTACCCC (((.(((....))).))) | -17.5 | 49.4 |
| GCTGGGCGAAAGCCAGGC ((..(((....)))..)) | -17.7 | 59.6 |
| GATCTTGCGAAAGATC ((((((....)))))) | -46.2 | 50.6 |
| GGAGTCGGAAACGACCCC ((.((((....)))).)) | -15.2 | 54.4 |
| GATCTACAGGTAGATC ((((((....)))))) | -37.6 | 48.8 |
| GTCGATCGAAAGATGGAC (((.(((....))).))) | -28.3 | 48.6 |
| GTCGACGAAAGTCAGAC ((((((....))).))) | -35.2 | 52.3 |
| GATCCTCTACAGGATC ((((((....)))))) | -31.1 | 51.8 |
| GATCGTGGAAACGCGATC (((((.(....).))))) | -39.9 | 55.6 |
| CAAAGGAAACTTTG (((((....))))) | -16.2 | 35 |
| GGAGATGGAAACATTTCC (((.(((....))).))) | -32.9 | 39.2 |
| GTGCTAGGAAACTAGCAC (((((((....))))))) | -49.4 | 65 |
| GCGACACGTCGC ((((....)))) | -28.3 | 61.4 |
| GAGCCTGGAAACAAGCTC ((((.((....)).)))) | -29.8 | 38.6 |

| Sequence | folding enthalpy [1] [kcal/mol] | Tm [2] [°C] |
| --- | --- | --- |
| CGGACTCGGAAACGACCG (((..(((....)))))) | -17.5 | 32.9 |
| GCCGTGCGAAAGCTCAGC ((.(.((....)).).)) | -15.4 | 40.4 |
| CGGCTCGGAAACGAACCG (((.(((....))).))) | -44.5 | 51 |
| GTTACAGGAAACCGTAAC (((((.(....).))))) | -35.6 | 39.4 |
| GTCTTGCGAAAGCACGAC (((.(((....))).))) | -41.5 | 52.1 |
| GCGACGCGAAAGCCGCGC (((..((....))..))) | -23.6 | 67.1 |
| GACGCCCGAAAGGGGTC (((.(((....)))))) | -17.1 | 55.6 |
| GGTGCAGAAATGCACC ((((((....)))))) | -25.9 | 68 |
| GGTCGTGGAAACATGACC ((((.((....)).)))) | -34 | 56.5 |
| GATCATTTTTATGATC ((((((....)))))) | -40 | 49.1 |
| CACATGAAAATGTG (((((....))))) | -27.3 | 47.9 |
| GATCTCGTCTGAGATC ((((((....)))))) | -41.8 | 55.3 |
| GGAGAGGGAAACCTTTCC (((.(((....))).))) | -27.3 | 38.2 |
| GCGCACGGAAACGCGCGC ((((.((....)).)))) | -40.6 | 69 |
| GATCGAAGCTTCGATC ((((((....)))))) | -49.6 | 56.5 |
| GATCAGCGCTCTGATC ((((((....)))))) | -33.9 | 50.4 |
| GATTCACGAAAGTGTATC (((.(((....))).))) | -25.9 | 42.7 |
| GGCCGAGGAAACTCAGCC (((.(((....))).))) | -32 | 46.4 |
| CGTAGCCGGAAACGGACG (((..(((....)))))) | -8.93 | 31.7 |
| GATGGCGAAAGCCTTATC ((((((....)))..))) | -7.22 | 25.9 |
| GATCTTGATAAAGATC ((((((....)))))) | -40.9 | 52.1 |
| GTCGCCTCGAAAGAGGAC (((..(((....)))))) | -9.5 | 31.3 |
| GCCGTGGGAAACTACGGC (((((.(....).))))) | -42.8 | 61.1 |

| Sequence | folding enthalpy [1] [kcal/mol] | Tm [2] [°C] |
| --- | --- | --- |
| CTAACGAAAGTTAG (((((....))))) | -23.9 | 49.4 |
| GCACGCTCGAAAGAGTGC (((..(((....)))))) | -20.9 | 50.2 |
| GTTGACGAAAGTCTAAC ((((((....))).))) | -14.7 | 39.7 |
| GACTACGAAAGTAGAGTC ((((((....)))..))) | -13.7 | 34.7 |
| GTATACGAAAGTAATAC ((((((....))).))) | -19.2 | 35.5 |
| GATAACGAAAGTTATATC ((((((....)))..))) | -16 | 38.9 |
| GATCTTCCTAAGATC ((((((...)))))) | -31.6 | 45.7 |
| GATCGCTGCCGCGATC ((((((....)))))) | -32.8 | 67.3 |
| GATCGACAATCGATC ((((((...)))))) | -29.4 | 46.6 |
| GGAAACGAAAGTTCGTCC ((((((....)))..))) | -13 | 24.8 |
| CGGACGGAAACGTTCCG ((((((....))).))) | -27.5 | 51.2 |
| GGGGATCCGAAAGGACCC (((..(((....)))))) | -36.7 | 53.9 |
| GTGACCGGAAACAGTCAC (((((.(....).))))) | -32.1 | 45.2 |
| GCAGCGCGAAAGCCCCGC ((.(.((....)).).)) | -9.42 | 37 |
| GGACGCCCGAAAGGGTCC (((..(((....)))))) | -16.2 | 43.2 |
| GGTCGTGGAAACACGGCC ((.((((....)))).)) | -56.7 | 61.8 |
| GACAGGGGAAACCCCGTC (((.(((....))).))) | -24.6 | 50.3 |
| GATCCGCTTCCGGATC ((((((....)))))) | -38.2 | 57.6 |
| GGCCGGGGAAACCCAGCC (((.(((....))).))) | -42.6 | 51.7 |
| GGCATTCGAAAGAAGCC (((.(((....)))))) | -25 | 48.5 |
| GCAGTGGGAAACTGCTGC ((((..(....)..)))) | -27.6 | 58.1 |
| GTCTCGGGAAACCGAAAC ((.((((....)))).)) | -15.4 | 34.7 |
| GCGTGGGGAAACCTACGC ((((.((....)).)))) | -41.3 | 58.7 |
